Measurements from ChEMBL document CHEMBL1135760, “Anilinoquinazoline inhibitors of fructose 1,6-bisphosphatase bind at a novel allosteric site: synthesis, in vitro characterization, and X-ray crystallography” (J Med Chem, 2002).

Legend:
[1] = target: T1, Epidermal growth factor receptor (Homo sapiens, UniProt P00533); experiment: (§1) Inhibition of (EGFR) epidermal growth factor receptor tyrosine kinase
[2] = Inhibition of human recombinant wild type fructose-1,6-bisphosphatase (F16BP)
[3] = target: Fructose-1,6-bisphosphatase 1 (Rattus norvegicus, UniProt P19112, Q51K/Q56H); experiment: Concentration required for 50% Inhibition against (F16BP) Fructose-1,6-bisphosphatase in rat double mutant (Gln50Lys Gln55His) enzyme using malachite green assay
Chain of Fructose-1,6-bisphosphatase 1 (Rattus norvegicus, UniProt P19112, Q51K/Q56H) (P19112 2-363 Q51K/Q56H limits assumed): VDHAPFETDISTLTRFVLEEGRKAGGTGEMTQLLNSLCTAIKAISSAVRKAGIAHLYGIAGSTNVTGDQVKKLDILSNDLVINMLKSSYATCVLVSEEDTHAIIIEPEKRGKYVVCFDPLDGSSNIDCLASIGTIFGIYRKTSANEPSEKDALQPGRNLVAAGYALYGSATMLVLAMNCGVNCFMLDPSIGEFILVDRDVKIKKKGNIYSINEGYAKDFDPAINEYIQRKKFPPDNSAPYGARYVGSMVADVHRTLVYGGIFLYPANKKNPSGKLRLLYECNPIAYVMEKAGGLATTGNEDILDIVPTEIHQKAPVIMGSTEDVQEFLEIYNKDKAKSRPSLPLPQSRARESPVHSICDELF
Outline: (§2)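 Recombinant rat liver F16BPase (wild type or Gln50Lys/Gln55His double, Gln50Lys or Gln55His single mutants), expressed in E. coli BL21(DE3) and purified, 40 ng/well. Enzyme added to substrate plus compound with no preincubation. Final buffer was 50 mM HEPES pH 7.2, 100 mM KCl, 2 mM MgCl2, 2 mM EGTA, 1 mM DTT, 500 μM fructose-1,6-bisphosphate. Incubation 40 min at room temperature. Released phosphate read at 620 nm with ammonium molybdate/malachite green. Means of ≥3 experiments. Dose-response tested up to 10 μM.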

[4] = target: Fructose-1,6-bisphosphatase 1 (Rattus norvegicus, UniProt P19112, Q51K); experiment: Concentration required for 50% Inhibition against (F16BP) Fructose-1,6-bisphosphatase in rat single mutant (Gln50Lys) enzyme using malachite green assay; outline: as §2
Chain of Fructose-1,6-bisphosphatase 1 (Rattus norvegicus, UniProt P19112, Q51K) (P19112 2-363 Q51K limits assumed): as the sequence (P19112 2-363 Q51K/Q56H limits assumed) above, with H55Q counted along it

[5] = target: T2, Fructose-1,6-bisphosphatase 1 (Rattus norvegicus, UniProt P19112); experiment: Concentration required for 50% Inhibition against (F16BP) Fructose-1,6-bisphosphatase in rat wild type enzyme using malachite green assay; outline: as §2
T2 sequence (P19112 whole entry): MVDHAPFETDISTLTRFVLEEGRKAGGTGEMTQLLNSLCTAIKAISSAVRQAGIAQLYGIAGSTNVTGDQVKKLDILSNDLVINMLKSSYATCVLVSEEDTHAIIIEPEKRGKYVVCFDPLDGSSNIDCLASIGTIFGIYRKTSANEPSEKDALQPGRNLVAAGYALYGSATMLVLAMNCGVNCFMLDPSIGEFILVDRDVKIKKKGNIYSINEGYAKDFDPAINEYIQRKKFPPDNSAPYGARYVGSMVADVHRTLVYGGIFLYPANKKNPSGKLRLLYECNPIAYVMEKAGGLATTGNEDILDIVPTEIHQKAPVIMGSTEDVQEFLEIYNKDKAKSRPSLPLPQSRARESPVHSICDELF

[6] = target: T3, Fructose-1,6-bisphosphatase 1 (Rattus norvegicus, UniProt P19112, Q56H); experiment: Concentration required for 50% Inhibition against (F16BP) Fructose-1,6-bisphosphatase in rat single mutant (Gln55His) enzyme using malachite green assay; outline: as §2
T3 sequence (P19112 2-363 Q56H limits assumed): as the sequence (P19112 2-363 Q51K/Q56H limits assumed) above, with K50Q counted along it

[7] = target: T3, Fructose-1,6-bisphosphatase 1; experiment: Concentration required for 50% Inhibition against (F16BP) Fructose-1,6-bisphosphatase in rat single mutant(Gln55His) enzyme using malachite green assay; outline: as §2
[8] = target: T1, Epidermal growth factor receptor; experiment: as §1; settings: concentration not given here

T1 sequence (P00533 whole entry): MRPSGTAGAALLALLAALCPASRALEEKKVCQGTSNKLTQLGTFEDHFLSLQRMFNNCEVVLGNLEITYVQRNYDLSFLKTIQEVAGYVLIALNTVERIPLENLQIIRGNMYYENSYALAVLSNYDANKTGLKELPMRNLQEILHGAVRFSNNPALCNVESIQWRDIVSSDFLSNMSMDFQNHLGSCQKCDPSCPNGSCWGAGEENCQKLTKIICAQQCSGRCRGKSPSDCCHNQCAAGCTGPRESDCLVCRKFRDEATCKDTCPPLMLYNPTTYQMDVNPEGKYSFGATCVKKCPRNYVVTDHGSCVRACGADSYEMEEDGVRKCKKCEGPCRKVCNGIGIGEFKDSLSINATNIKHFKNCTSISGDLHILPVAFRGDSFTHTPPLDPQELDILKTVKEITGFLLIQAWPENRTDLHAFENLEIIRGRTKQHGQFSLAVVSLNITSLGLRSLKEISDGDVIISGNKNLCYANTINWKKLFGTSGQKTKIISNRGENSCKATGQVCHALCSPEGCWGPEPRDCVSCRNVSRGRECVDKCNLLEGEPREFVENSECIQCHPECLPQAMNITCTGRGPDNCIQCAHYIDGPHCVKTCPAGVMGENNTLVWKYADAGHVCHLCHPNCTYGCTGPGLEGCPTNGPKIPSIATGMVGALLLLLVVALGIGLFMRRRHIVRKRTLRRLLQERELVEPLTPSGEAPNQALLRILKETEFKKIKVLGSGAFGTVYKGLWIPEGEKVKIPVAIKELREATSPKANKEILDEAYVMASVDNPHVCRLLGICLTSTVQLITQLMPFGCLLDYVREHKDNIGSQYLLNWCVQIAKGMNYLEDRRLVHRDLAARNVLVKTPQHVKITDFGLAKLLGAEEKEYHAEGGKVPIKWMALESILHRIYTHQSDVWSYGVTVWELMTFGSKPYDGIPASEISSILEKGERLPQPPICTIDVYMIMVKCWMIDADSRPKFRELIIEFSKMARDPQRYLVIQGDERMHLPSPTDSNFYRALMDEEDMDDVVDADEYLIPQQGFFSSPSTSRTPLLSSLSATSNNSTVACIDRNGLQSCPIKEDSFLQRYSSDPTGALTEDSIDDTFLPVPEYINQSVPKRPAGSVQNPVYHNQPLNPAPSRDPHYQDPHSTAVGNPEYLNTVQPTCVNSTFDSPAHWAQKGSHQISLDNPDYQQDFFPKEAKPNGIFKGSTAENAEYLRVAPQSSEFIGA

SMILES	IC50 [1] [nM]	IC50 [2] [nM]	also measured
CCOc1cc2ncnc(Nc3cccc(-c4cncs4)c3)c2cc1OCC	11	980	
CCOc1cc2ncnc(Nc3cccc(-c4csc(CO)n4)c3)c2cc1OCC			IC50 [3]: 340 nM; IC50 [4]: > 10000 nM; IC50 [5]: > 10000 nM; IC50 [6]: 2900 nM
CCOc1cc2nc(CCCCl)nc(Nc3cccc(-c4csc(C)n4)c3)c2cc1OCC		4100	inhibition [8]: 31%
CCOc1cc2ncnc(Nc3cccc(-c4cscn4)c3)c2cc1OCC	18	390	
CCOc1cc2ncnc(Nc3cccc(-c4nccs4)c3)c2cc1OCC	2	380	
CCOc1cc2nc(CC)nc(Nc3cccc(-c4csc(C)n4)c3)c2cc1OCC	9300	1500	
CCOc1cc2nc(CCCl)nc(Nc3cccc(-c4csc(C)n4)c3)c2cc1OCC		1000	inhibition [8]: 11%
CCOc1cc2ncnc(Nc3cccc(-c4ccco4)c3)c2cc1OCC	3	1400	
CCOc1cc2nc(CCl)nc(Nc3cccc(-c4csc(C)n4)c3)c2cc1OCC		870	inhibition [8]: 10%
CCOc1cc2ncnc(Nc3cccc(-c4csc(C(N)=O)n4)c3)c2cc1OCC		930	IC50 [3]: 520 nM; IC50 [4]: > 10000 nM; IC50 [5]: > 10000 nM; IC50 [6]: 3000 nM

Second part, led by results:

IC50 [1] [nM]	IC50 [2] [nM]	SMILES	also measured
	640	CCOc1cc2ncnc(Nc3cccc(-c4csc(C)n4)c3)c2cc1OCC	IC50 [3]: 790 nM; IC50 [4]: > 10000 nM; IC50 [5]: > 10000 nM; IC50 [7]: 3800 nM
11	730	CCOc1cc2ncnc(Nc3cccc(-c4cc[nH]n4)c3)c2cc1OCC	
4	250	C#Cc1cc(Nc2ncnc3cc(OC)c(OC)cc23)ccc1F	
> 10000	4000	CCOc1cc2ncnc(Nc3cccc(-c4cnc(C)o4)c3)c2cc1OCC	
1100	1200	CCOc1cc2ncnc(Nc3cccc(-c4cncnc4)c3)c2cc1OCC	
